SENP8 block-1: blocks human SENP8 cleavage of Nedd8 substrate; Q96LD8; recombinant SENP8, Nedd8 substrate fluorescence; inhibition, % at 20 µM; 360,000 compounds, 0.64% hits; in the data active = inhibition mostly above about 40%, no sharp cut-off; inactive = mostly below about 27%
SENP7 block: blocks the human protease SENP7; Q9BQF6; recombinant SENP7, Z-RLRGG-aminoluciferin luminescence, 40 min; inhibition, % at 5 µM; 330,000 compounds, 1.5% hits;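 active = inhibition above about 50% at the single test dose, limit read from the data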;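 also: plate controls were DMSO with enzyme for no effect and no enzyme buffer wells for full effect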
SENP8 block-2: inhibitors of human SENP8 protease | AID 2540 | 330,000 compounds, 1.2% hits | purified SENP8, Z-RLRGG-aminoluciferin cleavage, luminescence | Q96LD8 | inhibition, % at 10 µM; in the data active = inhibition above about 50%
SENP6 block: SENP6 protease inhibition | Q9GZR1 | Recombinant SENP6 catalytic domain, aminoluciferin luminescence | inhibition, % at 10 µM | 330,000 compounds, 1.8% hits;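 active = inhibition above about 50% at the single tested dose, limit read from the data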;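 also: plate controls were DMSO wells with enzyme for no effect and DMSO wells lacking enzyme for full effect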
Target sequence (Q9GZR1 628-1112 limits assumed): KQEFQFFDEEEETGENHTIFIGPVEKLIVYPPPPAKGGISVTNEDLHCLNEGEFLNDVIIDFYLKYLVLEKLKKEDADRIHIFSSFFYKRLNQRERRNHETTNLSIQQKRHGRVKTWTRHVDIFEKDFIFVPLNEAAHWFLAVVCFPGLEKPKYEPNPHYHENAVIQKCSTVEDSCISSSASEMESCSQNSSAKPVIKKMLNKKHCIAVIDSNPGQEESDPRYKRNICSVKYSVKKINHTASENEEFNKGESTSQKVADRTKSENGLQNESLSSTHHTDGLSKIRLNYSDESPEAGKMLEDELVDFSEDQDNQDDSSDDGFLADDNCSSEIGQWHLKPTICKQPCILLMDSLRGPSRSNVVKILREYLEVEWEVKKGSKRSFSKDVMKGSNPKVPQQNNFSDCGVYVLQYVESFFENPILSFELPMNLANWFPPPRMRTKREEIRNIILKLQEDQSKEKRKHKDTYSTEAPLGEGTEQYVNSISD
Apaf1 inhib: human Apaf-1 inhibition; O14727; reconstituted apoptosome caspase-3 activity, DEVD-Rh110 fluorescence; inhibition, % at 20 µM; 330,000 compounds, 0.71% hits; AID 489030; active = inhibition of at least 40% at 20 µM;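 also: plate controls were DMSO wells for no effect and DEVD-CHO caspase inhibitor wells for full effect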
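System: Apoptosome proteins | Medium: Hepes pH 7.5 with detergent and BSA | Also added: Cytochrome c trigger plus (Z-DEVD)2-Rh110 caspase-3 substrate | Incubation: 30 min compound preincubation, 50 min activation, room temperature | Detection: Rhodamine 110 fluorescence at Ex 480/Em 540 nm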
SENP1 inh: blocks the human SENP1 SUMO protease catalytic domain; Q9P0U3; recombinant SENP1 catalytic domain, CyPet-SUMO1-YPet FRET cleavage; inhibition, % at 10 µM; 360,000 compounds, 0.21% hits;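 active = inhibition at least 30% at 10 µM, raw YFP signal under a set limit, fluorescence ratio 0.5 to 1.5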;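 also: 0% = enzyme with DMSO and 100% = no enzyme wells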
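Assay system – human recombinant His6-tagged SENP1 catalytic domain enzyme · Input – SENP1 enzyme, 20 pM final · Buffer or medium – Tris pH 8 buffer plus EDTA, NaCl, BME, BSA, NP40, catalase · Schedule – 50 min reaction at room temperature · Technique – FRET read of cyan and yellow fluorescence · Control set – no-enzyme wells low, DMSO-plus-enzyme wells high control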
SENP8 conf: confirmation of human SENP8 protease inhibitors; shares compounds with SENP7 block; inhibition, % at 12.5 µM; Recombinant SENP8, Z-RLRGG-aminoluciferin luminescence, 60 min; 6,200 compounds, 40% hits;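 active = mean inhibition across replicates above about 50%, limit read from the data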
SENP6 conf: confirmation of human SENP6 protease inhibitors | recombinant SENP6, Z-RLRGG-aminoluciferin luminescence | 6,200 compounds, 58% hits | inhibition, % at 12.5 µM | shares compounds with SENP7 block
SENP7 conf: confirmation of human SENP7 protease inhibitors. inhibition, % at 12.5 µM. shares compounds with SENP7 block. AID 488917. 6,200 compounds, 69% hits. recombinant SENP7, Z-RLRGG-aminoluciferin luminescence, 40 min
Casp3 SENP sel: inhibits human caspase-3 in SENP selectivity test. inhibition, % at 12.5 µM. AID 488918. purified caspase-3, Z-DEVD-aminoluciferin luminescence, 60 min. shares compounds with SENP7 block. 6,200 compounds, 60% hits;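 active = mean inhibition above about 50%, limit read from the data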;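 also: plate controls were enzyme with DMSO for no effect and wells without caspase-3 for full effect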
Target sequence (P42574 28-227 limits assumed): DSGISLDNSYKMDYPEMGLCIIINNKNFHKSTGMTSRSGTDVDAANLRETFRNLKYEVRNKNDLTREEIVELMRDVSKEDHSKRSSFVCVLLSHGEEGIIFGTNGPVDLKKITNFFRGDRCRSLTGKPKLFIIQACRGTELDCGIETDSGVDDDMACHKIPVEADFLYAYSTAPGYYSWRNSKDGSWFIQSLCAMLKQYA
Luc interf: counter-screen for SENP inhibitors: luminescence interference | inhibition, % at 12.5 µM | shares compounds with SENP7 block | 6,200 compounds, 39% hits | Pre-incubated SENP8/Z-RLRGG-aminoluciferin, luciferase luminescence interference;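 active = mean inhibition above about 50% when retested at one dose, limit read from the data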;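 also: plate controls were DMSO wells with completed reaction for no effect and substrate without enzyme for full effect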
Apaf-1 inh conf: Apaf-1 inhibition, single-dose confirmed; shares compounds with Apaf1 inhib; 1,800 compounds, 25% hits; reconstituted apoptosome, caspase-3 DEVD-Rh110 fluorescence; inhibition, % at 20 µM;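 active = mean inhibition of at least 40% at 20 µM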;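 also: plate controls were DMSO wells for no effect and DEVD-CHO caspase inhibitor control wells for full effect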
Rh110 quench: counter-screen for Apaf-1 inhibitors: fluorescence interference | 1,800 tested, under 10 active | AID 504615 | Rh110 fluorescence interference, quenched caspase reaction | shares compounds with Apaf1 inhib | activation (fluorescence interference), % at 20 µM;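 active = signal rise of 40% or more at 20 µM, treated as a fluorescence artifact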
Apaf1 inh interf: Apaf-1 inhibitor counter-screen fluorescence artifact | fluorescence interference counterscreen, Apaf-1 assay format | shares compounds with Apaf1 inhib | IC50, µM | 460 tested, under 10 active; call rule not given here
* = called active by the depositor; i = inactive; nt = no result given. Rows were chosen to be rich in hits. Some 2.9% of all compounds tested hit in one or more screens of this group.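 The calls were made as follows, unless noted: active = mean inhibition above about 50% in the one-dose retest (limit read from the data); inactive = the rest.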

SMILES	SENP8 block-1	SENP7 block	SENP8 block-2	SENP6 block	Apaf1 inhib	SENP1 inh	SENP8 conf	SENP6 conf	SENP7 conf	Casp3 SENP sel	Luc interf	Apaf-1 inh conf	Rh110 quench	others
CCOC(=O)c1c(CN(C)C)n(C)c2c(O)c(N=NC(N)=O)c3ccc(Br)cc3c12	79.2*	10.0	34.3	67.8*	95.1*	2.2	16.1	40.0	28.0	7.5	1.4	52.9*	14.6	Apaf1 inh interf=>100
COc1ccc(-n2c(NC(=O)c3ccco3)c(C#N)c3nc4ccccc4nc32)cc1	-251.2	86.5*	95.0*	97.5*	96.4*	-22.0	-3.4	68.4*	53.5*	4.5	1.9	93.0*	3.2	Apaf1 inh interf=>100
COc1ccc(-c2ncn(CCC#N)c2[N+](=O)[O-])cc1	5.6	-1.7	-3.1	3.2	-6.7	1.7	nt	nt	nt	nt	nt	nt	nt
O=C1/C(=C/c2ccccc2[N+](=O)[O-])COc2ccccc21	5.1	-6.9	-10.8	-4.4	12.1	0.4	nt	nt	nt	nt	nt	nt	nt
O=C(Oc1ccc2ccc(O)cc2c1)C1CCCCC1	-16.9	3.2	6.6	25.7	9.1	-60.0	nt	nt	nt	nt	nt	nt	nt
Cc1cccc(-c2cc3c(nn2)-c2ccccc2C3=O)c1	32.1	99.6*	95.3*	89.6*	91.1*	0.9	32.5	74.5*	88.3*	83.0*	34.0	12.6	10.5
CC(C)n1cnc2c(NCc3ccccc3)cc(N[C@H](C)CO)cc21	-73.4	46.9	81.0*	-20.3	96.7*	-16.1	85.0*	90.4*	67.8*	97.3*	-3.3	95.6*	5.3	Apaf1 inh interf=>100
O=C1C(Cl)=C(N2CCCCC2)C(=O)N1c1ccccc1Cl	9.8	-1.4	0.2	-3.9	14.3	-17.1	nt	nt	nt	nt	nt	nt	nt
NCCNC(=O)c1c(NC(=O)c2ccccc2)sc2c1CCCC2	-148.6	3.9	-4.1	0.3	10.0	-98.1	nt	nt	nt	nt	nt	nt	nt
O/C(=C\c1nc2ccccc2nc1/C=C(\O)c1ccccc1)c1ccccc1	-412.3	1.1	2.7	9.1	16.4	-26.6	nt	nt	nt	nt	nt	nt	nt
O=c1cc(CO)oc2ccccc12	7.0	-3.8	-7.6	-13.1	-1.7	1.8	nt	nt	nt	nt	nt	nt	nt
CCOCCCNC1=C(Cl)C(=O)c2ccccc2C1=O	47.4*	53.5*	46.6	75.2*	47.9*	-1.1	5.0	32.9	2.1	5.0	3.5	29.7	0.3
CN1C(=O)CC(Nc2cccc3cccc(N)c23)C1=O (stereo unspecified)	13.2	61.3*	44.5	-9.8	53.9*	-7.3	9.4	23.5	6.7	-1.7	-3.4	11.8	2.6
CCN(CC)Cc1ccccc1CNC(=O)c1cccc(S(=O)(=O)Nc2ccc3c(c2)OCO3)c1	2.7	7.2	3.7	-7.9	16.8	-0.7	nt	nt	nt	nt	nt	nt	nt
CCOC(=O)c1c(CN(C)C)n(C)c2ccc(OC(C)=O)cc12	23.1	3.4	5.8	1.9	-7.3	1.2	nt	nt	nt	nt	nt	nt	nt
S=C(Nc1ccc2nsnc2c1)N1CCCC1	-51.6	53.9*	57.0*	82.6*	98.4*	-22.7	5.8	28.5	23.8	69.9*	66.7*	8.4	-0.3
CCOC(=O)c1c(NC(=O)c2ccco2)n(C2CCCCC2)c2nc3ccccc3nc12	-262.0	42.5	51.1*	73.0*	87.5*	-25.4	4.9	31.5	17.0	-0.4	-3.0	35.9	1.3
[O-][n+]1cccc2c(Br)cc(Br)c(O)c21	-92.7	7.4	17.8	80.9*	72.9*	-19.8	-1.1	8.9	-4.8	7.3	1.8	18.1	-0.8
O=C1c2ccccc2-c2nnc(-c3ccccc3)cc21	36.8	98.8*	95.8*	98.7*	71.3*	0.9	6.1	38.3	44.5	29.1	10.1	18.3	7.0
CCCS(=O)(=O)NC(=O)C1(C)CCN(C(=O)c2cncc(Br)c2)C1 (stereo unspecified)	2.5	nt	nt	nt	nt	0.4	nt	nt	nt	nt	nt	nt	nt
N#Cc1sc2nc(-c3ccccc3)cc(-c3ccco3)c2c1N	-234.7	37.3	93.0*	85.5*	89.6*	-17.3	4.0	30.2	3.2	12.8	2.7	13.9	-3.8
O=C(/C=C\c1ccco1)Nc1cc([N+](=O)[O-])ccc1F	17.6	-2.1	-11.7	-12.4	3.6	2.1	nt	nt	nt	nt	nt	nt	nt
Nc1ncc(Br)cc1N=Cc1ccccc1	27.1	16.9	27.5	71.9*	61.8*	15.6	11.7	9.0	18.8	18.2	13.9	8.4	-2.0
CCCCn1c(NC(=O)c2ccccc2Cl)c(C#N)c2nc3ccccc3nc21	-302.5	70.2*	93.9*	96.0*	92.7*	-21.9	75.8*	89.7*	78.2*	2.3	11.8	59.1*	-0.9	Apaf1 inh interf=>100
COc1ccc(-c2cc3c(nn2)-c2ccccc2C3=O)cc1	42.7*	99.1*	96.1*	97.1*	77.3*	3.6	-4.4	24.2	20.2	40.8	9.5	12.8	3.9
N/C(=N\O)c1ccc([N+](=O)[O-])s1	30.6	7.0	5.5	7.4	-14.0	1.2	nt	nt	nt	nt	nt	nt	nt
CCOc1ccc(C(=O)/C=C/c2ccc(SC)cc2)cc1	-139.6	-13.3	-3.5	9.1	1.2	-27.2	nt	nt	nt	nt	nt	nt	nt
N#CCCN(C(=O)COC(=O)c1cc2ccccc2oc1=O)c1ccccc1	-284.6	-6.4	-10.0	-17.8	8.5	0.8	nt	nt	nt	nt	nt	nt	nt
CCC(COC)Oc1cc(NCc2ccccc2)c2ncn(C(C)C)c2c1 (stereo unspecified)	10.9	73.1*	76.8*	83.7*	97.2*	-60.0	41.6	71.1*	22.7	4.8	-3.3	67.2*	1.2	Apaf1 inh interf=>100
